Reference: ChEMBL document CHEMBL1687903, “Claurailas A-D, cytotoxic carbazole alkaloids from the roots of Clausena harmandiana” (J Nat Prod, 2011)

Experiments:
KB = test: Cytotoxicity against human KB cells by resazurin microplate assay; assay type: functional, cell-based
Method in brief: (§1)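 Resazurin microplate assay (REMA) on human epidermoid carcinoma KB and human small cell lung cancer NCI-H187 lines, with ellipticine as reference substance. Activity reported as IC50 in μM.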

NCI-H187 = test: Cytotoxicity against human NCI-H187 by resazurin microplate assay; assay type: functional, cell-based; method in brief: as §1
Vero = test: Cytotoxicity against african green monkey Vero cells by green fluorescent protein microplate assay; assay type: cell-based; conditions: Chlorocebus sabaeus
Method in brief: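 Green fluorescent protein-based assay on Vero cells (African green monkey kidney), used as the normal-cell counterscreen, with ellipticine as reference substance. Activity reported as IC50 in μM.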

With `COc1ccc2c(c1)[nH]c1c(O)cc(C=O)cc12` the IC50 (KB) was 10.7 µM, the IC50 (NCI-H187) was 10.4 µM and the IC50 (Vero) was 180 µM.
`COc1ccc2c(c1)[nH]c1c(CC=C(C)C)c(O)c(C=O)cc12` showed an IC50 (KB) of 2.75 µM, an IC50 (NCI-H187) of 1.68 µM and an IC50 (Vero) of over 200 µM.
With `CC(C)=CCc1c(O)c(C=O)cc2c1[nH]c1cc(O)ccc12` [7-HYDROXYHEPTAPHYLLINE] the IC50 (KB) was 27.9 µM, the IC50 (NCI-H187) was 14.6 µM and the IC50 (Vero) was 41.2 µM.
`COc1ccc2c(c1)[nH]c1c(OC)cc(C=O)cc12` [CLAURAILAS A] showed an IC50 (KB) of over 200 µM, an IC50 (NCI-H187) of 13.5 µM and an IC50 (Vero) of over 200 µM.
Work on `Cc1cc2c([nH]c3c(O)cccc32)c2c1OC(C)(C)C=C2` [CLAURAILAS B] yielded an IC50 (KB) of over 200 µM, an IC50 (NCI-H187) of over 200 µM and an IC50 (Vero) of over 200 µM.
`COC(=O)c1ccc2[nH]c3ccc4c(c3c2c1)C=CC(C)(C)O4` [CLAURAILAS C] gave an IC50 (KB) of over 200 µM, an IC50 (NCI-H187) of over 200 µM and an IC50 (Vero) of over 200 µM.
Work on `CC1(C)C=Cc2c(ccc3[nH]c4cc(O)c(C=O)cc4c23)O1` [CLAURAILAS D] yielded an IC50 (KB) of 30.6 µM, an IC50 (NCI-H187) of 7.54 µM and an IC50 (Vero) of 29.4 µM.
Compound `COC(=O)c1cc(O)c2[nH]c3ccccc3c2c1` [CLAUSINE E] has an IC50 (KB) of 108 µM, an IC50 (NCI-H187) of 94.6 µM and an IC50 (Vero) of 152 µM.
`COc1ccc2c(c1)[nH]c1cc(OC)c(C(=O)O)cc12` [CLAUSINE K] was tested, and the IC50 (KB) was over 200 µM, the IC50 (NCI-H187) was 139 µM and the IC50 (Vero) was 178 µM.
For `O=Cc1cc2c(cc1O)[nH]c1cc(O)ccc12` [CLAUSINE O], the IC50 (KB) was 59.6 µM, the IC50 (NCI-H187) was 74.7 µM and the IC50 (Vero) was 64.6 µM.
With `C=CC(C)(C)c1c2c(c(OC)c3ccc(=O)oc13)C=CC(C)(C)O2` [DENTATIN] the IC50 (KB) was 114 µM, the IC50 (NCI-H187) was 45.4 µM and the IC50 (Vero) was over 200 µM.
In the case of `Cc1c2ccncc2c(C)c2c1[nH]c1ccccc12` [ELLIPTECINE], the IC50 (NCI-H187) is reported as 2.76 µM and the IC50 (Vero) is reported as 3.82 µM.
`Cc1cc2c([nH]c3ccccc32)c2c1OC(C)(C)C=C2` [GRINIMIBINE] was tested, and the IC50 (KB) was 7.02 µM, the IC50 (NCI-H187) was 22.4 µM and the IC50 (Vero) was over 200 µM.
For `CC(C)=CCc1c(O)c(C=O)cc2c1[nH]c1ccccc12` [HEPTAPHYLLINE], the IC50 (KB) was 1.61 µM, the IC50 (NCI-H187) was 1.32 µM and the IC50 (Vero) was 92.5 µM.
For `COc1ccc2c(c1)[nH]c1cc(OC)c(C=O)cc12` [LANSINE], the IC50 (KB) was over 200 µM, the IC50 (NCI-H187) was 102 µM and the IC50 (Vero) was over 200 µM.
For `COc1cc(C=O)cc2c1[nH]c1ccccc12` [MURRAYANINE], the IC50 (KB) was 72.2 µM, the IC50 (NCI-H187) was 11.5 µM and the IC50 (Vero) was over 200 µM.
With `C=CC(C)(C)c1c2c(c(O)c3ccc(=O)oc13)C=CC(C)(C)O2` [NORDENTATIN] the IC50 (KB) was 20.6 µM, the IC50 (NCI-H187) was 11.8 µM and the IC50 (Vero) was 56.4 µM.
`O=Cc1cc(O)c2[nH]c3ccccc3c2c1` [O-DEMETHYLMURRAYANINE] showed an IC50 (KB) of 5.49 µM, an IC50 (NCI-H187) of 19.2 µM and an IC50 (Vero) of 104 µM.
For `COc1c2c(cc3oc(=O)ccc13)OC(C)(C)C=C2` [XANTHOXYLETIN], the IC50 (KB) was 133 µM, the IC50 (NCI-H187) was over 200 µM and the IC50 (Vero) was over 200 µM.
